Here are results for 1 compound from ChEMBL document CHEMBL4373680, “Small antibacterial molecules highly active against drug-resistant Staphylococcus aureus” (Medchemcomm, 2019).

By MIC is commonly meant the lowest concentration found to suppress growth. The term EC50 denotes the midpoint of the concentration-response curve. High values mean weaker potency, low ones greater potency.

The test system of data set [1] is Staphylococcus aureus. As to the kind of experiment: Bactericidal activity against planktonic phase of methicillin-resistant Staphylococcus aureus R3545 assessed as log reduction in bacterial colony forming units at 16 ug/ml incubated for 6 hrs followed by plating on agar plate for 24 hrs by time-kill kinetic assay. The class given is functional. The method, boiled down:
(§1)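 Time-kill: 6 h mid-log culture diluted to 10⁵ CFU/mL in MHB, incubated at 37 °C with compound at […]; 0.9% saline control. Aliquots at 1, 2, 4, 6, 8 and 12 h ten-fold diluted in saline, plated on NB agar 24 h at 37 °C; colonies counted, log scale.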

Data set [2] has as its system Staphylococcus aureus. Put plainly: Bactericidal activity against planktonic phase of methicillin-resistant Staphylococcus aureus R3545 assessed as log reduction in bacterial colony forming units at 32 ug/ml incubated for 12 hrs followed by plating on agar plate for 24 hrs by time-kill kinetic assay. It counts as functional. The method, boiled down: as §1
The subject of data set [3] is Staphylococcus aureus. Put plainly: Bactericidal activity against planktonic phase of methicillin-resistant Staphylococcus aureus ATCC 33591 assessed as log reduction in bacterial colony forming units at 32 ug/ml incubated for 8 hrs followed by plating on agar plate for 24 hrs by time-kill kinetic assay. It counts as functional. The method, boiled down: as §1
Data set [4] deals with Staphylococcus aureus. Put plainly: Antibacterial activity against methicillin-resistant Staphylococcus aureus R3545 clinical isolate after 24 hrs by tecan plate reader analysis. The class given is functional. Conditions: R3545, 24 h. The method, boiled down: (§2)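 Colony grown 24 h on NB agar at 37 °C, then 6 h in nutrient broth to mid-log (10⁸ CFU/mL by drop plating), diluted to 10⁵ CFU/mL in Mueller Hinton broth; added 9:1 to two-fold serial compound dilutions in MHB. Incubated 24 h, 37 °C; OD600 read. Triplicate per concentration, experiment run twice; MIC taken from the range of triplicate OD values.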

Data set [5] has as its system Staphylococcus aureus. Put plainly: Antibacterial activity against methicillin-resistant Staphylococcus aureus R3890 clinical isolate after 24 hrs by tecan plate reader analysis. The class given is functional. Particulars: R3890, 24 h. The gist of the method: as §2
Data set [6] relates to MDCK. As to the kind of experiment: Cytotoxicity against dog MDCK cells after 24 hrs by alamar blue assay. The class given is cell-based. Conditions: Canis lupus familiaris. The gist of the method:
(§3)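 About 10⁴ cells/well in DMEM with 10% FBS. Medium replaced with two-fold compound dilutions and incubated 24 h at 37 °C, 5% CO₂. Alamar Blue added for a further 4 h, absorbance 570 nm (600 nm reference). Viability normalized to untreated and 0.1% Triton-X wells. Triplicates; sigmoidal fit gives the 50% viability concentration.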

Data set [7] concerns Staphylococcus aureus. As to the kind of experiment: Ratio of MIC for Staphylococcus aureus ATCC 33591 using compound preincubated with mouse 50% liver homogenate for 3 hrs to MIC for Staphylococcus aureus ATCC 33591 using non-treated compound. The class given is functional, organism-based. The method, boiled down: (§4)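 Compound mixed 1:1 with human plasma, human serum or mouse liver homogenate (50%) and held 3 h at 37 °C. Saline and PBS incubations served as controls. Mixtures two-fold diluted (saline for plasma/serum, PBS for homogenate), then MRSA ATCC33591 (~10⁵ CFU/mL in MHB) added.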

Data set [8] has as its system A549. Put plainly: Cytotoxicity against human A549 cells up to 128 ug/ml after 24 hrs by alamar blue assay. It counts as cell-based. Conditions: a549, 24 h. The gist of the method:
as §3
In general terms: Resazurin is reduced to fluorescent resorufin, in cell work by metabolically active cells.

For another data set, the system named is Acinetobacter baumannii. Put plainly: Antibacterial activity against Acinetobacter baumannii MTCC 1425 after 24 hrs by tecan plate reader analysis. The class given is functional. Conditions: MTCC 1425, 24 h. The gist of the method:
(§5)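 Broth microdilution MIC. Glycerol stocks grown on MacConkey agar 24 h at 37 °C, then a single colony in nutrient broth 6 h to mid-log (~10⁸ CFU/mL). Cells diluted to 10⁵ CFU/mL in Mueller Hinton broth and added to two-fold compound dilutions. Incubated 24 h at 37 °C, OD600 read. Triplicate wells, experiment run twice.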

Data set [9] concerns Staphylococcus aureus. As to the kind of experiment: Antibiofilm activity against Staphylococcus aureus R3545 assessed as reduction in biofilm biomass at 16 to 64 ug/ml incubated for 24 hrs followed by plating on agar plate for 24 hrs by crystal violet staining assay relative to control. The class given is functional. The gist of the method: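 Coverslip biofilms grown 24 h at 37 °C in nutrient broth with 1% glucose and 1% NaCl, then treated with compound for 24 h. PBS-washed and air-dried, stained with 0.1% w/v crystal violet for 5-10 min, washed, stain recovered in 95% ethanol, OD 522 nm read. Two experiments, mean with standard deviation.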

The subject of data set [10] is MDCK. Put plainly: Cytotoxicity against dog MDCK cells assessed as cell survival at 32 ug/ml after 24 hrs by calcein AM/propidium iodide staining based fluorescence microscopy analysis. Also on record: species or system Canis lupus familiaris. The gist of the method: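 MDCK at about 10⁴ cells/well exposed to 32 µg/mL compound for 24 h at 37 °C, 5% CO₂. Untreated and 0.1 vol% Triton-X controls. Stained with calcein AM (2 µM) and PI (4.5 µM) for 15 min at 37 °C, PBS-washed, imaged by fluorescence microscopy at 50×.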

The test system of data set [11] is Staphylococcus aureus. As to the kind of experiment: Antibacterial activity against vancomycin-resistant Staphylococcus aureus clinical isolate 4 after 24 hrs by tecan plate reader analysis. The class given is functional. Particulars: clinical isolate 4, 24 h. The method, boiled down: as §2
For data set [12], the system named is Staphylococcus aureus. As to the kind of experiment: Antibacterial activity against vancomycin-resistant Staphylococcus aureus clinical isolate 1 after 24 hrs by tecan plate reader analysis. The class given is functional. Conditions: clinical isolate 1, 24 h. The gist of the method:
as §2

Data set [13] in a line: Ratio of EC50 for dog MDCK cells to MIC for vancomycin-resistant Staphylococcus aureus clinical isolate 2. It counts as toxicity.
The subject of data set [14] is Staphylococcus aureus. Put plainly: Antibacterial activity against Staphylococcus aureus ATCC 33591 using compound preincubated with human 50% serum for 3 hrs and measured after 24 hrs by tecan-plate reader analysis. It counts as functional. The gist of the method: as §4
Data set [15] concerns Staphylococcus aureus. Put plainly: Antibacterial activity against methicillin-resistant Staphylococcus aureus ATCC 33591 after 24 hrs by tecan plate reader analysis. It counts as functional. Particulars: ATCC 33591, 24 h. The method, boiled down: as §2
A short description of data set [16]: Selectivity index, ratio of HC50 for human erythrocytes to MIC for Escherichia coli MTCC 443. It counts as toxicity. Conditions: read-out: Selectivity Index.
Data set [17] deals with Staphylococcus aureus. Put plainly: Bactericidal activity against metabolically inactive stationary phase methicillin-resistant Staphylococcus aureus R3545 assessed as log reduction in bacterial colony forming units at 32 ug/ml incubated for 6 hrs followed by plating on agar plate for 24 hrs by visual counting analysis. The class given is functional.
The test system of a further data set is Escherichia coli. Put plainly: Antibacterial activity against Escherichia coli MTCC 443 after 24 hrs by tecan plate reader analysis. It counts as functional. Particulars: MTCC 443, 24 h. The method, boiled down: as §5
Data set [18] has as its system A549. As to the kind of experiment: Cytotoxicity against human A549 cells after 24 hrs by alamar blue assay. Particulars: A549, 24 h. The class given is cell-based. The gist of the method: as §3
Another data set deals with Klebsiella pneumoniae. Put plainly: Antibacterial activity against Klebsiella pneumoniae ATCC 700603 after 24 hrs by tecan plate reader analysis. The class given is functional. Conditions: Klebsiella pneumoniae, 700603, 24 h. The method, boiled down:
as §5

Data set [19] deals with Staphylococcus aureus. As to the kind of experiment: Antibacterial activity against Staphylococcus aureus ATCC 33591 assessed as increase in dead cells by measuring bright red fluorescence intensity at 32 ug/ml after 2 hrs by SYTO-9/propidium iodide staining based fluorescence microscopy analysis. It counts as functional, organism-based. The gist of the method: (§6)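 Mid-log cells (~10⁸ CFU/mL) pelleted and resuspended in 0.9% saline. Treated with 32 µg/mL compound for 2 h at 37 °C, pelleted and resuspended in saline. Stained with SYTO9 (3 µM) plus PI (15 µM) for 15 min in the dark, unbound dye removed, then imaged by fluorescence microscopy at 100×.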

Data set [20] in a line: Selectivity index, ratio of HC50 for human erythrocytes to MIC for methicillin-resistant Staphylococcus aureus ATCC 33591. Conditions: read-out: Selectivity Index. The class given is toxicity.
Data set [21] has as its system Staphylococcus aureus. As to the kind of experiment: Antibacterial activity against Staphylococcus aureus ATCC 33591 assessed as decrease in live cells at 32 ug/ml after 2 hrs by SYTO-9/propidium iodide staining based fluorescence microscopy analysis. It counts as functional, organism-based. The gist of the method: as §6

The structures appear in SMILES notation. Active and inactive are the calls of the source. The rule behind the calls is not given here.

As for `CCCCCCNC(=O)C[N+](C)(CCO)CCCCCCCCCCCC[N+](C)(CCO)CC(=O)NCCCCCC.O=C([O-])C(F)(F)F.O=C([O-])C(F)(F)F` (centres undefined), the Activity is more than 2 log10CFU/ml with Staphylococcus aureus [1]; 6 log10CFU/ml in the data set on Staphylococcus aureus [2]; 5 log10CFU/ml with Staphylococcus aureus [3]; “Non-Toxic” with A549 [8]; “Non-Toxic” in the data set with MDCK [10]; 2.8 log10CFU/ml with Staphylococcus aureus [17]. The MIC against Staphylococcus aureus [4] was 1 to 2 µg/mL; in the data set on Staphylococcus aureus [5], 2 µg/mL; against Acinetobacter baumannii, 64 µg/mL; in the data set with Staphylococcus aureus [11], 2 µg/mL; in the data set with Staphylococcus aureus [12] it was 2 µg/mL; in the data set with Staphylococcus aureus [14], 4 µg/mL. Besides, the MIC against Staphylococcus aureus [15] is 1 to 2 µg/mL; against Escherichia coli, 2 µg/mL; against Klebsiella pneumoniae it was 128 µg/mL. Also, the results for the EC50 with MDCK [6] and in the data set on A549 [18] were 188 µg/mL and 194 µg/mL, respectively. Further, in the data set on Staphylococcus aureus [7], the Ratio was 2. In the data set on Staphylococcus aureus [9], the “inhibition (INH)” value turned out to be 80%. The selectivity ratio in data set [13] is 94 to 97; in data set [16], 288; in [20], 577. Besides, the outcome with Staphylococcus aureus [19] was Active. Besides, the inhibition result with Staphylococcus aureus [21] is “Active”.
